Source: PubChem BioAssay
The list is not random: actives were taken first. Their share in the collection is about 2.3%.
TRPC4 act: activators of mouse TRPC4 channel, primary screen, Fluo4 calcium, HEK293 TRPC4beta/mu-opioid cells. Fluo4 calcium fluorescence; active compounds read high. actives 0.49% (n = 310,000). B-score at 10 µM. Short transient receptor potential channel 4 (Mus musculus), Q9QUQ5;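 active = B-score above 5 SD of library B-scores, and initial fluorescence ratio not above library mean plus 5 SD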;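 also: positive B-score marks a calcium rise read as TRPC4 activation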
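system = HEK293 cells stably co-expressing mouse TRPC4beta and mu-opioid receptor | schedule = Fluo4 dye loading 45 min at room temperature, 110 s recording | measure = B-scored integrated calcium fluorescence ratio | signal = Fluo4 calcium-sensitive dye fluorescence, kinetic, 1 Hz baseline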
TRPC6 act: mouse TRPC6 channel activators, primary screen, cell-based, HEK293, membrane potential dye | B-score at 10 µM | actives 0.13% (n = 310,000) | HEK293-TRPC6 membrane potential dye fluorescence; active compounds read high | AID 2550, 2010 | Short transient receptor potential channel 6 (Mus musculus), Q61143;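 active = B-score of the integrated fluorescence ratio above library mean plus 3 SD, and starting fluorescence ratio within library mean plus 5 SD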;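 also: higher score means more depolarization so channel activation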
Target sequence (Q61143 whole entry, looked up): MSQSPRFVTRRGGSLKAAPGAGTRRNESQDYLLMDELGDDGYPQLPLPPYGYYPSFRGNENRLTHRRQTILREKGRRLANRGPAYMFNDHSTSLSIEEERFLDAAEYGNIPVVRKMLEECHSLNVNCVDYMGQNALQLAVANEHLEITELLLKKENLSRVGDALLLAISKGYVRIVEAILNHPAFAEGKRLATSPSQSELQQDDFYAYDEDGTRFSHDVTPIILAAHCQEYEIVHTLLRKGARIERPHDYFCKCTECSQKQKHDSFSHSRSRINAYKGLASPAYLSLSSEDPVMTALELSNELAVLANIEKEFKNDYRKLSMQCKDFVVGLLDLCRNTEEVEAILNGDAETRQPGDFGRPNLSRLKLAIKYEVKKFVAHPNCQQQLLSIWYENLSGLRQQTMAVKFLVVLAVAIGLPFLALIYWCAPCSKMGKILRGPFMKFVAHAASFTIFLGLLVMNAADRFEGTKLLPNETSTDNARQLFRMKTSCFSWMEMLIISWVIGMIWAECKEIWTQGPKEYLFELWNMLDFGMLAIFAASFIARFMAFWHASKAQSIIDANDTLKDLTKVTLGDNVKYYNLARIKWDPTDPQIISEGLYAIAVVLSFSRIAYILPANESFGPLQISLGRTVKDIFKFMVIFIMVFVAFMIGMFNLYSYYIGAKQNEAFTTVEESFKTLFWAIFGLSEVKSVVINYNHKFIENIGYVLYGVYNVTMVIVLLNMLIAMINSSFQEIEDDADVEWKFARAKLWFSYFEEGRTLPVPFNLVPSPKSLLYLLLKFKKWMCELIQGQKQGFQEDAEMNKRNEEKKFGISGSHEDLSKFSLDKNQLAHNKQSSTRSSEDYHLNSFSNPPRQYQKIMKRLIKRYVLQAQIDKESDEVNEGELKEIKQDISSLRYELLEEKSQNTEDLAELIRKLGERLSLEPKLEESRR
TRPC4 block: inhibitors of mouse TRPC4 channel, primary screen, Fluo4 calcium, HEK293 TRPC4beta/mu-opioid cells; Short transient receptor potential channel 4 (Mus musculus), Q9QUQ5; B-score at 10 µM; AID 2247, 2010; DAMGO-evoked Fluo4 calcium flux; active compounds read low; actives 0.39% (n = 300,000);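 active = B-score over 3 SD under the library average, no early fluorescence shift, positive overall ratio signal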
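material = TRPC4beta/mu-opioid receptor HEK293 cell line | probe or stimulus = sequential submaximal and maximal DAMGO stimulation | compound dosing = one concentration per compound | measured by = Fluo4 Ca2+ flux fluorescence | evaluation = integrated fluorescence ratio relative to baseline, converted to per-well B score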
TRPC6 inhibitor: mouse TRPC6 channel inhibitors, primary screen, cell-based, HEK293, membrane potential dye | Short transient receptor potential channel 6 (Mus musculus), Q61143 | ACh-evoked depolarization; active compounds read low | B-score at 10 µM | actives 1.1% (n = 310,000) | AID 2553, 2010;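 active = B-score under library mean minus 3 SD, initial fluorescence not abnormally high, positive integrated signal ratio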;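 also: B-score derived from integrated fluorescence ratio over the kinetic read; more negative B-score means stronger inhibition of depolarization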
TRPC4 PAM: positive allosteric modulators of TRPC4, primary screen, cell-based, mouse TRPC4beta, HEK293 mu-opioid, Fluo-4 calcium | DAMGO EC20, Fluo-4 Ca2+ flux; active compounds read high | actives 0.42% (n = 310,000) | Short transient receptor potential channel 4 (Mus musculus), Q9QUQ5 | B-score at 10 µM;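 active = B-score of calcium response area above 5 SD of library B-scores, with initial fluorescence ratio within 5 SD of library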;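 also: B-score of integrated fluorescence ratio over time as area under calcium response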
TRPC4 sel inh 2: second check of whether TRPC6 inhibitors also affect mouse TRPC4; shares compounds with TRPC6 inhibitor; HEK293 TRPC4/MOR, membrane potential dye fluorescence; channel activated by saturating DAMGO dose; inhibition, % at 10 µM; actives 42% (n = 920); AID 2776;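 active = compounds whose fluorescence signal differed from control wells by over 3 SD, either direction, in both duplicate plates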
TRPC4 spec: mouse TRPC4 modulation by TRPC6 hits, confirmation, selectivity assay for TRPC6 inhibitor project, cell-based, HEK293 TRPC4/mu-opioid, membrane potential dye; shares compounds with TRPC6 inhibitor; membrane potential fluorescence; activity change, negative = inhibition, % at 10 µM; actives 61% (n = 920);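 active = rise or fall in signal beyond 3 SD of buffer-only wells in both replicate plates, either sign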;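 also: integrated kinetic ratio of fluorescence range over baseline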
HEK293 MPD ctr 2-1: nonspecific membrane potential effects, parental HEK293, confirmation, counter-screen for TRPC6 inhibitor project, cell-based, second counter screen. actives 31% (n = 920). parental HEK293 membrane potential dye fluorescence; maximal acetylcholine challenge after compound addition. signal change vs control, % at 10 µM. AID 2779, 2010. shares compounds with TRPC6 inhibitor;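 active = membrane potential signal moving either way by over 3 SD of the maximum-effect control, in both duplicate plates, meaning non-specific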
HEK293 MPD ctr-1: membrane potential modulation in parental HEK293, confirmation, counter-screen for TRPC6 inhibitor project, cell-based; AID 2780, 2010; parental HEK293 membrane potential dye fluorescence; shares compounds with TRPC6 inhibitor; actives 60% (n = 920); membrane potential signal change, % at 10 µM;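 active = membrane potential signal shifting up or down by more than 3 SD of buffer-only wells, on both duplicate plates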
HEK293 MPD ctr-2: parental HEK293 membrane potential modulation, confirmation, counter-screen for TRPC6 modulator project, cell-based; shares compounds with TRPC6 inhibitor; membrane potential dye fluorescence; membrane potential signal change, % at 10 µM; actives 51% (n = 2,400); AID 488924, 2010;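 active = membrane potential signal moves up or down beyond 5 SD from buffer-only wells, on both duplicate plates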
HEK293 MPD ctr 2-2: second counter-screen for TRPC6 modulators: effect in parental HEK293 cells; shares compounds with TRPC6 inhibitor; membrane potential dye fluorescence; after compound, maximal acetylcholine stimulation; inhibition, % at 10 µM; actives 14% (n = 2,400); AID 488926;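 active = membrane potential signal drops by more than 5 SD from the mean control signal, in both duplicate plates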;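 also: plate controls were acetylcholine ECmax control wells for no effect and buffer only wells for full effect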
TRPC4 ctr mod: TRPC4 modulation by TRPC6 hit compounds, confirmation, selectivity assay for TRPC6 modulator project, cell-based, HEK293 TRPC4/mu-opioid, membrane potential dye, mouse; shares compounds with TRPC6 inhibitor; membrane potential fluorescence; percent change from control (negative = decrease, positive = increase), % at 10 µM; actives 69% (n = 2,400);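 active = membrane potential signal moved up or down beyond 5 SD of buffer control wells, in both duplicate plates, actives on both sides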;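 also: plate controls were assay buffer wells for no effect and DAMGO maximal-effect wells for full effect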
TRPC4/MOR inh 2: second selectivity test of TRPC6 modulators against mouse TRPC4; shares compounds with TRPC6 inhibitor; HEK293 TRPC4/mu-opioid, membrane potential dye fluorescence; stimulated with maximal-effect DAMGO; inhibition, % at 10 µM; actives 55% (n = 2,400);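 active = drop in membrane potential signal beyond 5 SD of the control wells in both duplicate plates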;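 also: TRPC4 counter screen for TRPC6 hits run under conditions tuned for TRPC6 not TRPC4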
TRPC6 inh conf: mouse TRPC6 channel inhibitors, confirmation, HEK293 cells, membrane potential dye, duplicate | shares compounds with TRPC6 inhibitor | ACh-evoked depolarization | inhibition, % at 10 µM | actives 43% (n = 3,300) | AID 488960, 2010;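 active = fluorescence ratio falls more than 5 SD below the full-stimulation control mean, in both duplicate runs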;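 also: integrated fluorescence ratio of peak minus minimum over baseline after agonist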
TRPC6 act conf: mouse TRPC6 channel activators, confirmation, HEK293 cells, membrane potential dye, duplicate; shares compounds with TRPC6 inhibitor; HEK293-TRPC6 membrane potential dye fluorescence, FDSS; activation, % at 10 µM; actives 11% (n = 2,800);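 active = ratio signal rise beyond 5 SD above unstimulated control wells' mean, seen in both duplicate runs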;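 also: plate controls were buffer EC0 wells for no effect and acetylcholine ECmax response for full effect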
An asterisk follows results filed as active; i = inactive; x = not tested or not shown.

SMILES	TRPC4 act	TRPC6 act	TRPC4 block	TRPC6 inhibitor	TRPC4 PAM	TRPC4 sel inh 2	TRPC4 spec	HEK293 MPD ctr 2-1	HEK293 MPD ctr-1	TRPC6 inh conf	TRPC6 act conf	others
Cc1ccc(/C(C#N)=C\c2ccc(N3CCOCC3)o2)cc1	i	27.1*	i	i	i	x	x	x	x	i	115.0%*	HEK293 MPD ctr-2=419.5%*;HEK293 MPD ctr 2-2=i;TRPC4 ctr mod=97.5%*;TRPC4/MOR inh 2=i
COc1ccc(CCn2c(=N)c(C(=O)NCCN3CCOCC3)cc3c(=O)n4cccc(C)c4nc32)cc1OC	i	i	i	i	i	x	x	x	x	x	x
Cc1nccn1CCc1n[nH]c(=S)n1Cc1ccccc1	i	i	i	-6.51*	i	x	x	x	x	69.0%*	i	HEK293 MPD ctr-2=i;HEK293 MPD ctr 2-2=i;TRPC4 ctr mod=i;TRPC4/MOR inh 2=i
COC(=O)C1=CN(Cc2ccccc2)C=C(C(=O)OC)C1c1cc(F)ccc1F	i	i	i	i	i	x	x	x	x	x	x
CN1C(=O)C(N=Nc2ccccc2C(=O)O)N(C)C1=S (configuration not stated)	i	20.1*	i	i	i	x	x	x	x	i	198.5%*	HEK293 MPD ctr-2=438.0%*;HEK293 MPD ctr 2-2=i;TRPC4 ctr mod=80.5%*;TRPC4/MOR inh 2=i
Cc1ccccc1Nc1c(-c2cccnc2)nc2ccccn12	i	i	i	-5.57*	i	x	x	x	x	i	i	HEK293 MPD ctr-2=-132.5%*;HEK293 MPD ctr 2-2=i;TRPC4 ctr mod=-14.5%*;TRPC4/MOR inh 2=65.5%*
CCn1ncc(C2=NOC(C(=O)NCC(C)C)C2)c1C (configuration not stated)	i	i	i	i	i	x	x	x	x	x	x
CSCC[C@H](NC(=O)[C@H]1N2C(=O)c3ccccc3C2SC1(C)C)C(=O)NCc1ccncc1 (some centres not stated)	i	i	i	i	i	x	x	x	x	x	x
